# Reference: ChEMBL document CHEMBL1250541, “20-Aminosteroids as a novel class of selective and complete androgen receptor antagonists and inhibitors of prostate cancer cell growth” (Bioorg Med Chem, 2010)
# Calls of active or inactive are those of the source. No cut-off for these calls is given here.
# How the values were obtained:
# [1] = target: T1, Androgen receptor (Homo sapiens) (UniProt P10275); experiment: Agonist activity at human androgen receptor expressed in human CV1 cells assessed as induction of receptor-mediated transactivation by MMTV-luciferase reporter gene assay; format: functional, cell-based; details: CV-1
# T1 sequence (whole entry): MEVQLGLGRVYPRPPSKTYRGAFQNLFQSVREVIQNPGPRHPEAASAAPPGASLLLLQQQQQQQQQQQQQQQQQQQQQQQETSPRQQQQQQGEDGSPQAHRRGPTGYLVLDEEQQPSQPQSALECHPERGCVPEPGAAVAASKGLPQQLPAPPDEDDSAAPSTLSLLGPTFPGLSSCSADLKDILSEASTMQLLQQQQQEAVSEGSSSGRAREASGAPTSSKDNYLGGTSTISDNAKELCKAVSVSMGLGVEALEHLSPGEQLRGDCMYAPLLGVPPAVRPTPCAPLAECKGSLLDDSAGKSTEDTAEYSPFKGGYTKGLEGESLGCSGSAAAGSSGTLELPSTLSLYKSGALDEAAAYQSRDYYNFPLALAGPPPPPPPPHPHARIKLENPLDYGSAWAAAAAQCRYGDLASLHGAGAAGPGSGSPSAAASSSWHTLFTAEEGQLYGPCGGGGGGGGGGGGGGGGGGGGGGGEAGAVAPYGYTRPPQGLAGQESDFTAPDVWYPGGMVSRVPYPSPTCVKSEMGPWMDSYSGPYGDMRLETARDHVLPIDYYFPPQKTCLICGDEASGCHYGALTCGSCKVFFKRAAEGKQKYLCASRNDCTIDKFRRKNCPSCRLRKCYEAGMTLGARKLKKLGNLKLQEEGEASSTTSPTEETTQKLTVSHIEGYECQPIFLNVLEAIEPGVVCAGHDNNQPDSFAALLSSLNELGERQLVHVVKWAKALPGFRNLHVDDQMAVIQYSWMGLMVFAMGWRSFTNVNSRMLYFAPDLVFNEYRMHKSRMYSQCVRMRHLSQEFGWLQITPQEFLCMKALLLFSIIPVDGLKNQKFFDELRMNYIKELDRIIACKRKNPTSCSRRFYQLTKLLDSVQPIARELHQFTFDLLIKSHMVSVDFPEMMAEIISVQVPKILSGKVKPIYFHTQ
# Outline: (§1)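 CV1 cells seeded at 1.2 × 10⁵ per well in DMEM with 5% charcoal-stripped serum, CaPO₄-transfected 18 h later with MMTV-luciferase reporter, human AR (wild type or T877A) expression vector and CMV-β-galactosidase control. After 24 h, medium was replaced with compounds alone or R1881. Cells were harvested 96 h later. Luciferase was normalized to β-gal (RLU). Duplicates, repeated at least twice.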
# [2] = target: T2, Androgen receptor (Homo sapiens, UniProt P10275); experiment: Antagonist activity at human androgen receptor expressed in human CV1 cells assessed as inhibition of receptor-mediated transactivation by MMTV-luciferase reporter gene assay; format: functional, cell-based, CV-1
# T2 sequence (P10275 whole entry): T1 sequence (whole entry)
# [3] = tested on: Androgen receptor (Homo sapiens), P10275 [T878A]; experiment: Agonist activity at human androgen receptor T877A mutant expressed in human CV1 cells assessed as induction of receptor-mediated transactivation by MMTV-luciferase reporter gene assay; format: functional, cell-based; details: CV-1; outline: as §1
# [4] = tested on: Androgen receptor (Homo sapiens), P10275 [T878A]; experiment: Antagonist activity at human androgen receptor T877A mutant expressed in human CV1 cells assessed as inhibition of receptor-mediated transactivation by MMTV-luciferase reporter gene assay; format: functional, cell-based; details: CV-1
# Outline: (§2)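 CV1 cells in DMEM with 5% charcoal-stripped serum, transfected by CaPO₄ with MMTV-luciferase, wild-type or T877A human AR vector and CMV-β-galactosidase. Compounds were added together with the agonist R1881 24 h post-transfection. After a further 96 h, luciferase was read and normalized to β-gal activity as RLU. Duplicates, repeated at least twice. NBBS antagonist and DMSO served as controls.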
# [5] = target: T1, Androgen receptor (Homo sapiens); experiment: Antagonist activity at human androgen receptor in human LNCAP cells assessed as inhibition of PSA mRNA expression by RT-PCR; format: functional, cell-based
# Outline: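 LNCaP cells treated with or without androgens plus compounds at 10 µM. DMSO-treated cells served as control. PSA mRNA was normalized to beta-actin expression.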
# [6] = tested on: PC-3; experiment: Cytotoxicity against human PC3 cells after 2 days; format: functional, cell-based
# Outline: (§3)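 Cells seeded in triplicate in 6-well plates at 25 × 10³ (LNCaP) or 5 × 10³ (PC3) per well in medium with 5% FCS. After 2 days they were treated with DMSO or compounds, with medium and compound renewed every second/third day. Cells were counted on the indicated days and normalized to day 0. Atraric acid served as positive control.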
# [7] = tested on: Androgen receptor (Homo sapiens), P10275 [T878A]; experiment: Antagonist activity at human androgen receptor T877A mutant expressed in human CV1 cells assessed as inhibition of receptor-mediated transactivation at 1 uM by MMTV-luciferase reporter gene assay; format: functional, cell-based; details: CV-1; outline: as §2
# [8] = target: T1, Androgen receptor (Homo sapiens); experiment: Antagonist activity at human androgen receptor expressed in human CV1 cells assessed as inhibition of receptor-mediated transactivation at 1 uM by MMTV-luciferase reporter gene assay; format: functional, cell-based; details: CV-1; outline: as §2
# [9] = tested on: LNCaP; experiment: Induction of senescence in human LNCAP cells assessed as beta galactosidase activity after 3 days; format: functional, cell-based
# [10] = tested on: LNCaP; experiment: Cytotoxicity against human LNCAP cells at 10 uM after 2 days; format: functional, cell-based; outline: as §3
# Chain of Androgen receptor (Homo sapiens), P10275 [T878A] (P10275 whole entry T878A): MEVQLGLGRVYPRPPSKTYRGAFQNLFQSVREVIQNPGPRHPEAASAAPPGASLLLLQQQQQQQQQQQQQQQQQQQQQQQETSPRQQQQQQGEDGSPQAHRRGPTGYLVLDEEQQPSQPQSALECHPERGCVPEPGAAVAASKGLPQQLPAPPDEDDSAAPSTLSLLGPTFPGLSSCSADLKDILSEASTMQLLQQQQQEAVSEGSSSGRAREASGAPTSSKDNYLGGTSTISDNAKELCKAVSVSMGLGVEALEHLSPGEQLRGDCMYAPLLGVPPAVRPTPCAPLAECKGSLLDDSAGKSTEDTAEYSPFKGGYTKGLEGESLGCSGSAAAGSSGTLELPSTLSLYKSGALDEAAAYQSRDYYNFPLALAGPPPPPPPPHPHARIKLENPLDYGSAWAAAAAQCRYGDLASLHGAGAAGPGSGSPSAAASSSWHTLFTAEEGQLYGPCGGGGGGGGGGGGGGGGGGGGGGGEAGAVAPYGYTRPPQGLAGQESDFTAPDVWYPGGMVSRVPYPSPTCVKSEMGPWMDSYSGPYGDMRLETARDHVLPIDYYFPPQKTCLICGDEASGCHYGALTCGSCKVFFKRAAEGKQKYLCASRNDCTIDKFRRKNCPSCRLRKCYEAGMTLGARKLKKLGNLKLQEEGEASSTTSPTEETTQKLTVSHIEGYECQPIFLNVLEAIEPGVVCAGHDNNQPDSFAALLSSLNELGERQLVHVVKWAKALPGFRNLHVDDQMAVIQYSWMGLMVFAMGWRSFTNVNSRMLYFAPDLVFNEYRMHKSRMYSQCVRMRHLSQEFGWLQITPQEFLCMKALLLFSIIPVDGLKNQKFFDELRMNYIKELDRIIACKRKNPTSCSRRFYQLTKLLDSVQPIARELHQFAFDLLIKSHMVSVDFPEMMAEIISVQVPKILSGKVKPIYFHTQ
SMILES,Activity [1],IC50 [2] [nM],Activity [3],other results
C[C@]12CC[C@H]3[C@@H](CCC4=CC(=O)CC[C@@]43C)[C@@H]1CC[C@@H]2[C@]1(C)CC=CC(=O)N1,inactive,500,–,–
C[C@]12CC[C@H]3[C@@H](CC=C4C[C@@H](O)CC[C@@]43C)[C@@H]1CC[C@@H]2[C@@]1(C)CC=CC(=O)N1,inactive,2000,inactive,Activity [4]: Active; Activity [5]: Active
C[C@]12CC[C@H]3[C@@H](CC=C4C[C@@H](O)CC[C@@]43C)[C@@H]1CC[C@@H]2[C@]1(C)CC=CC(=O)N1,inactive,3000,inactive,Activity [6]: inactive; Activity [7]: Active; Activity [8]: Active; Activity [5]: Active; Activity [9]: Active; Activity [10]: Active
COC(=O)c1c(C)cc(O)c(C)c1O,–,–,–,Activity [10]: Active
C[C@]12CC[C@H]3[C@@H](CC=C4C[C@@H](O)CC[C@@]43C)[C@@H]1CC[C@@H]2[C@](C)(N)Cc1ccccc1,inactive,–,–,–

# Further lines, with some results ahead:
Activity [1],IC50 [2] [nM],Activity [3],SMILES,other results
inactive,–,Active,C=CC[C@](C)(N)[C@H]1CC[C@H]2[C@@H]3CC=C4C[C@@H](O)CC[C@]4(C)[C@H]3CC[C@@]21C,–
inactive,–,Active,C=CC[C@@](C)(N)[C@H]1CC[C@H]2[C@@H]3CC=C4C[C@@H](O)CC[C@]4(C)[C@H]3CC[C@@]21C,–
inactive,–,Active,C=CC(C)[C@@](C)(N)[C@H]1CC[C@H]2[C@@H]3CC=C4C[C@@H](O)CC[C@]4(C)[C@H]3CC[C@@]21C (some centres undefined),–
